From ChEMBL document CHEMBL1129535, “Antitumor agents. 164. Podophenazine, 2'',3''-dichloropodophenazine, benzopodophenazine, and their 4 beta-p-nitroaniline derivatives as novel DNA topoisomerase II inhibitors” (J Med Chem, 1996)

Tests used:
KB [1] = experiment: Growth inhibitory activity (antiproliferative) against KB cell lines; assay type: functional, cell-based; conditions: Homo sapiens
Method in brief: (§1)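 Cells (50 000 or 5000 per well) were seeded and left overnight. Compound was diluted from DMSO stocks into medium at 2× final and added in duplicate. After 2 days the cells were trypsinized and suspended in PBS with 0.5% trypan blue. Viable cells, those not staining blue, were counted by hemacytometer. IC50 was read graphically. KB/7d is an etoposide-selected multidrug-resistant subclone with reduced topoisomerase II.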

KB [2] = experiment: Growth inhibitory activity (antiproliferative) against KB/7d cell lines; assay type: functional, cell-based; conditions: Homo sapiens; method in brief: as §1
Nucleic Acid [3] = experiment: Stimulation of in vitro Topoisomerase II-Linked DNA Complex Formation and Interference with Etoposide-Induced Cleavage at concentration 50 uM; assay type: functional
Method in brief: (§2)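 Buffer: 30 mM Tris-HCl pH 7.6, 60 mM KCl, 8 mM MgCl2, 3 mM ATP, 15 mM β-mercaptoethanol and 30 μg/mL BSA, with 4 U topoisomerase II. Reactions ran 30 min at 37 °C. Protein-linked DNA was K+/SDS-precipitated and counted (cpm), mean ± SD of 2–4 determinations.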

Nucleic Acid [4] = experiment: Stimulation of in vitro Topoisomerase II-Linked DNA Complex Formation and Interference with Etoposide-Induced Cleavage at concentration 1 uM; assay type: functional; method in brief: as §2
[5] = The differential toxicity ratio was defined as IC50(KB/7d)/IC50(KB); assay type: functional
Method in brief: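 The ratio IC50(KB/7d)/IC50(KB) uses IC50s from 2-day treatments scored by trypan-blue-excluding hemacytometer counts. KB/7d is an etoposide-selected subclone with reduced topoisomerase II.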

Nucleic Acid [6] = experiment: Stimulation of in vitro Topoisomerase II-Linked DNA Complex Formation and Interference with Etoposide-Induced Cleavage at concentration 100 uM; assay type: functional; method in brief: as §2

| Compound | IC50 (KB [1]) | IC50 (KB [2]) | cpm (Nucleic Acid [3]) | cpm (Nucleic Acid [4]) | cpm (Nucleic Acid [6]) | Ratio [5] |
| --- | --- | --- | --- | --- | --- | --- |
| COc1cc([C@@H]2c3cc4nc5ccccc5nc4cc3[C@H](O)[C@H]3COC(=O)[C@H]23)cc(OC)c1OC | 23.4 µM | 6.21 µM | – | – | – | – |
| COc1cc([C@@H]2c3cc(O)c(O)cc3[C@@H](Nc3ccc([N+](=O)[O-])cc3)[C@H]3COC(=O)[C@H]23)cc(OC)c1O | 0.42 µM | 16.6 µM | 661 | – | – | 39 |
| COc1cc([C@@H]2c3cc4c(cc3[C@@H](Nc3ccc([N+](=O)[O-])cc3)[C@H]3COC(=O)[C@H]23)OCO4)cc(OC)c1O | 0.032 µM | 0.55 µM | 2930 | – | – | 17 KB 7d-1 |
| COc1cc([C@@H]2c3cc4nc5cc(Cl)c(Cl)cc5nc4cc3[C@H](O)[C@H]3COC(=O)[C@H]23)cc(OC)c1OC | 13.3 µM | 9.2 µM | – | – | – | – |

More lines, main results first:

| IC50 (KB [1]) | IC50 (KB [2]) | cpm (Nucleic Acid [3]) | cpm (Nucleic Acid [4]) | cpm (Nucleic Acid [6]) | Compound | Ratio [5] |
| --- | --- | --- | --- | --- | --- | --- |
| 0.11 µM | 0.56 µM | 309 | 320 | 446 | COc1cc([C@@H]2c3cc4nc5ccccc5nc4cc3[C@@H](Nc3ccc([N+](=O)[O-])cc3)[C@H]3COC(=O)[C@H]23)cc(OC)c1O | 5 |
| 0.48 µM | 10.6 µM | 103 | 105 | 101 | COc1cc([C@@H]2c3cc4nc5cc(Cl)c(Cl)cc5nc4cc3[C@@H](Nc3ccc([N+](=O)[O-])cc3)[C@H]3COC(=O)[C@H]23)cc(OC)c1O | 22 |
| 0.164 µM | 23.8 µM | 2460 | 216 | 1840 | COc1cc([C@@H]2c3cc4c(cc3[C@@H](O[C@@H]3O[C@@H]5CO[C@@H](C)O[C@H]5[C@H](O)[C@H]3O)[C@H]3COC(=O)[C@H]23)OCO4)cc(OC)c1O [ETOPOSIDE] | 145 |
| 6.63 µM | – | – | – | – | COc1cc([C@@H]2c3cc4nc5cc6ccccc6cc5nc4cc3[C@@H](Nc3ccc([N+](=O)[O-])cc3)[C@H]3COC(=O)[C@H]23)cc(OC)c1O | – |
